High-throughput results from PubChem.
Shown are actives, neighbours in structure and some others; about 4.3% of the full set was active somewhere.
Rin1-Abl PPI inh = human Rin1-Abl interaction inhibition | 0.4% of 360,000 active | AID 588664 | inhibition, % at 7.35 µM | TR-FRET Rin1/Abl binding, biochemical | P00519+Q13671; in the data active = inhibition above about 5%, passing the limit was not always enough
SUMO HTRF inh = SUMOylation inhibition | HTRF SUMOylation assay, SAE1/SAE2 + UBC9, in vitro | inhibition, % at 35 µM | 0.36% of 290,000 active | AID 2006; in the data active = inhibition above about 50%, passing the limit was not always enough
Target sequence (P63279 whole entry, looked up): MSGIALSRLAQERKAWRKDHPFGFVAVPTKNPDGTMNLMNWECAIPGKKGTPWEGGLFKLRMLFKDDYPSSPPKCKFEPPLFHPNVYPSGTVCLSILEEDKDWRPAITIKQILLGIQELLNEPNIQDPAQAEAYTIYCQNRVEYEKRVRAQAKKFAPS
RBBP9 inh = blocks human serine hydrolase RBBP9; inhibition, % at 7.94 µM; AID 1515; recombinant RBBP9, FP-Rh probe fluorescence polarization; 0.2% of 220,000 active;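 active = inhibition above the campaign mean of all tested compounds plus 3 SD, cut at about 14% in these data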
Target sequence (O75884 whole entry, looked up): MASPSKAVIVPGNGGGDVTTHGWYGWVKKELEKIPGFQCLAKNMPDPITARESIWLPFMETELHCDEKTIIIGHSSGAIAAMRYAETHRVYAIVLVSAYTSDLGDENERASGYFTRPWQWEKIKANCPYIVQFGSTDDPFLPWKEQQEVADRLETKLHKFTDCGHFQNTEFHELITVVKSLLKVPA
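Assay system: recombinant human RBBP9; Reagent: Serine-hydrolase probe FP-Rh, 375 nM pre-mixing; Doses: 7.94 µM single dose, 0.794% DMSO; Incubation: 30 min then 45 min, 25 °C; Detection: fluorescence polarization (mP), excitation 525 nm, emission 598 nm; Evaluation: percent inhibition from mP, scaled between DMSO and no-protein wells.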
UBC13 inh = human UBC13 polyubiquitination inhibition | P61088 | UBC13 polyubiquitin chain formation, TR-FRET | inhibition, % at 20 µM | 0.47% of 330,000 active | AID 485273; in the data active = inhibition above about 45%, passing the limit was not always enough
Target sequence (P61088 whole entry, looked up): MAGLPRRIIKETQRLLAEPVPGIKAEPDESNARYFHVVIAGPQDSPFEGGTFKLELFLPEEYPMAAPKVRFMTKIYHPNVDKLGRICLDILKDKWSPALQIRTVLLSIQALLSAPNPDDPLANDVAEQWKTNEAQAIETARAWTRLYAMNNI
ALR inh = blocks human ALR sulfhydryl oxidase activity; purified ALR, DTT oxidation, H2O2 HRP-luminol luminescence; 3.8% of 290,000 active; P55789; inhibition, % (concentration not given with the values);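 active = mean replicate inhibition above about 79%, with every replicate also reaching it, limit read from the data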
PREPL inh = human PREPL enzyme inhibition. Q4J6C6. recombinant PREPL, fluorescence polarization activity-based probe. inhibition, % at 5.96 µM. 0.68% of 320,000 active. AID 2751; in the data active = inhibition above about 43%
Each line names hits and unclear results; the compound was inactive in the other large screens.

COc1cc(/C=N/Nc2ccccn2)cc(OC)c1O	ALR inh 99
Cc1ccc(OCc2nnc(SCC(=O)N3C(C)CCCC3C)o2)cc1 (centres undefined)	none (no result: RBBP9 inh)
O=C(COC(=O)CCN=C1NS(=O)(=O)c2ccccc21)NNC(=O)c1ccc(Cl)cc1	none (no result: SUMO HTRF inh, RBBP9 inh)
CCN(CCNC(=O)C1CCN(S(=O)(=O)c2cccc3nsnc23)CC1)c1ccccc1	ALR inh 99
Cc1csc(=Nc2ccccc2)n1C	ALR inh 99
Cn1c(CNc2ccc(F)cc2)nc2ccccc21	ALR inh 85.0 (no result: RBBP9 inh, PREPL inh)
O=C(COC(=O)c1ccc(NC(=O)C2CC=CCC2C(=O)O)cc1)c1ccccc1 (centres undefined)	none (no result: RBBP9 inh)
NC(=O)Cc1ccc(Nc2nnc(-c3ccc(O)cc3)c3ccccc23)cc1	ALR inh 99
COc1cc(/C=N/n2c(-c3cc(C)[nH]n3)n[nH]c2=S)cc(OC)c1OC	none
O=C(CNC(=O)c1ccccc1)OCC(=O)c1ccccc1Cl	none (no result: RBBP9 inh)
C[C@@H]1NC(=O)c2cc([N+](=O)[O-])cc(I)c2OCC[C@@H](C(=O)NC(CC(=O)O)C(N)=O)NC(=O)[C@H](CC(N)=O)NC1=O (some centres undefined)	none (no result: Rin1-Abl PPI inh)
Cc1ccccc1CSCC(=O)N1CCN(c2ccccc2)CC1	ALR inh 99
O=C(O)CS(=O)CC(=O)Nc1cccc(C(F)(F)F)c1 (centres undefined)	ALR inh 99
CC1CCCCC1NC(=O)c1cc2c(=O)n3ccccc3nc2n1C (centres undefined)	SUMO HTRF inh 58 (no result: RBBP9 inh)
O=C1NCCC/C1=N\Nc1ccc(Br)cc1	ALR inh 99
Oc1ccc2ccc3[nH]cnc3c2c1	ALR inh 100
CCN(CCNC(=O)C1CCCN(Cc2nc(-c3ccc(OC)cc3)oc2C)C1)c1ccccc1 (centres undefined)	ALR inh 96
O=C(CCN1CCCC1)c1cccs1	ALR inh 98.5
Cc1cc(N/N=C/c2ccc(Cl)cc2Cl)nc(NCc2ccccc2)n1	none
Cc1ccc2c(c1)N(CCC(=O)NC1CCCCC1)C(=O)CO2	none (no result: RBBP9 inh)
Cc1cc(C)cc(NC(=S)Nc2cccc3cnccc23)c1	none (no result: ALR inh, PREPL inh)
[O-][n+]1c2c(c3c4non(O)c4ccc31)CCCC2	ALR inh 94
CNC(=S)Nc1ccc2[nH]c(=O)[nH]c2c1	none
O=C(CSc1nc2ccccc2[nH]1)Nc1cccc(S(=O)(=O)N2CCOCC2)c1	none (no result: ALR inh)
CCOC(=O)C1(C)CCCN1C(=O)c1cccs1 (centres undefined)	none (no result: SUMO HTRF inh, RBBP9 inh, UBC13 inh, ALR inh, PREPL inh)
CC(C)(C)OC(=O)NN=C(c1ccc(O)cc1)c1ccc(O)cc1	ALR inh 82 (no result: RBBP9 inh)
N#C/C(=C\c1ccccc1OCC(=O)O)c1nc2ccccc2[nH]1	ALR inh 98.0 (no result: RBBP9 inh)
CNC(=S)NNC(=O)COc1ccc(C)c(C)c1	ALR inh 90
Cc1ccc(-n2c(O)c(/C=C3/C(c4ccccc4)=Nc4ccccc43)c(=O)[nH]c2=O)cc1	ALR inh 98.0
CCOc1ccc(NC(=O)CSC(N)=O)cc1	ALR inh 99
CC(=O)Nc1ccc(Nc2nnc(-c3ccc(O)cc3)c3ccccc23)cc1	ALR inh 84 (no result: RBBP9 inh)
Cc1ccc(-c2[nH]nc3c2C(c2ccsc2)C(C#N)=C(N)O3)cc1 (centres undefined)	none
Cc1ccc(N2CCN(C(=S)c3ccc(N(C)C)cc3)CC2)cc1	none
COc1ccc2nc(C)cc(Sc3nc4ccccc4s3)c2c1	ALR inh 99.0
C=CCn1c(N)c(C(=O)NCC2CCCO2)c2nc3ccccc3nc21 (centres undefined)	SUMO HTRF inh 95
Cc1ccc(SCC(=O)Nc2ccc(F)cc2[N+](=O)[O-])cc1C	ALR inh 96
N=C1/C(=C\c2ccc(Br)o2)C(=O)N=C2SC(CC(=O)N3CCCCC3)=NN12	ALR inh 97.1 (no result: RBBP9 inh)
CCOC(=O)COc1coc(CN2CCN(c3ccc(F)cc3)CC2)cc1=O	none (no result: RBBP9 inh)
Cc1cc(O)ccc1Nc1nc(-c2cccnc2)cs1	none (no result: RBBP9 inh, PREPL inh)
C=CCn1c(C)cc(C(=O)COC(=O)c2ccc(N)c([N+](=O)[O-])c2)c1C	none
CCOP(=O)(OCC)C(Nc1ccc(OC)cc1)c1ccco1 (centres undefined)	ALR inh 95
CC(C)(C)c1ccc(C(=O)N2CCC(NC(=O)c3ccccc3)CC2)cc1	none (no result: RBBP9 inh)
O=C(NCc1ccco1)c1sc(=S)n2c1[nH]c(=O)c1ccccc12	ALR inh 98
Cc1ccc2c3c([nH]c2c1)C(=O)CC(C)(C)S3	ALR inh 98
C/C(=N\Nc1ccccc1)c1cc2ccccc2oc1=O	ALR inh 92.6
CC1(C(=O)NS(=O)(=O)C2CC2)CCCN(C(=O)Cc2ccc3ccccc3c2)C1 (centres undefined)	none (no result: SUMO HTRF inh, RBBP9 inh, UBC13 inh, ALR inh, PREPL inh)
CC(C)CCNC(=O)C(=O)NCC1OCCCN1S(=O)(=O)c1cccs1 (centres undefined)	none (no result: RBBP9 inh)
CC1CCN(C(=O)c2ccc3c(Cl)c4c(nc3c2)CCCC4)CC1	none
Nc1ccc(S(N)(=O)=O)cc1N	ALR inh 84
O=c1[nH][nH]c(-c2ccccc2O)c1C(C[N+](=O)[O-])c1ccc(Br)cc1 (centres undefined)	ALR inh 87.7
NC(=Nc1ccccc1)N(c1ccccc1)c1ccccc1	none (no result: SUMO HTRF inh, RBBP9 inh, UBC13 inh, ALR inh, PREPL inh)
CC(OC(=O)c1c2c(nc3ccccc13)/C(=C\c1ccc3c(c1)OCO3)CCC2)C(=O)Nc1ccc(S(N)(=O)=O)cc1 (centres undefined)	none (no result: UBC13 inh, ALR inh, PREPL inh)
COc1ccc(S(=O)(=O)N2CCN(CC(=O)c3ccc(O)c(O)c3)CC2)cc1	ALR inh 98.9 (no result: RBBP9 inh)
COc1cccc(-c2ccc(C3=CC(=O)CC(C)(C)C3=O)cc2)c1OC	none (no result: SUMO HTRF inh, RBBP9 inh, UBC13 inh, ALR inh, PREPL inh)
C#CCOCCOCCOCCNc1nc(N2CCN(C(=O)CCCCCCCCCCNC(=O)[C@H]([C@@H](C)CC)n3cc(CCCCN=C(N)N)nn3)CC2)nc(N2CCN(C(=O)CCCCCCCCCCNC(=O)[C@H]([C@@H](C)CC)n3cc(CCCCN=C(N)N)nn3)CC2)n1	UBC13 inh 126.4, PREPL inh 67.8 (no result: Rin1-Abl PPI inh, SUMO HTRF inh, RBBP9 inh)
CCOC(=O)C(=O)Nc1nc(-c2ccc3c(c2)CCN3C(=O)C2CC2)c(C)s1	ALR inh 99 (no result: RBBP9 inh)
COc1ccccc1N1CCN(CCC(=O)Nc2cccc(Cl)c2)CC1	none (no result: RBBP9 inh)
O=C(CSc1ncnc2ccccc12)Nc1cccc(S(=O)(=O)N2CCOCC2)c1	ALR inh 97.8
CCOc1cc(C(=O)NC(C)C2CC3CCC2C3)cc(OCC)c1OCC (centres undefined)	none (no result: SUMO HTRF inh, RBBP9 inh)
Cc1ccc(C(=O)OCC(=O)NC2CCCCC2)s1	none (no result: ALR inh)
O=C(c1ccc2c(c1)C(=O)N(Cc1ccco1)C2=O)N1CCOCC1	none
O=C(CCl)NCc1c(Cl)cccc1-n1cccc1	ALR inh 96
CC(CN1c2ccccc2Sc2ccccc21)N(C)C (centres undefined)	ALR inh 99
C=CCNC(=O)CSc1nc2sc3c(c2c(=O)n1CCCOC)CCC3	ALR inh 81 (no result: RBBP9 inh)
N#Cc1ccccc1NC(=O)COC(=O)c1ccc2c(c1)OCO2	none (no result: SUMO HTRF inh, RBBP9 inh)
Cc1cc(C)n(CC(O)Cn2ccc3ccccc32)n1 (centres undefined)	none
O=c1cnnc(Nc2ccc(Nc3ccccc3)cc2)[nH]1	ALR inh 100
